ChEMBL document CHEMBL4316593 (Eur J Med Chem, 2019)
Activity calls are given as the source filed them. The rule behind the calls is not given here.

Columns and labels:
[1] = system: U-87 MG; experiment: Cell cycle arrest in human U87 cells assessed as change in PCNA gene expression at cytotoxic IC50 measured after 48 hrs […] relative to control; format: functional, U-87MG ATCC
Procedure, shortened: (§1)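 U87 expression profiling. Cells incubated 48hrs at 37°C, 5% CO₂ with the IC₅₀ concentration, alongside a cisplatin and an untreated control, in triplicate. RNA was isolated by one common protocol and profiled. DEGs were called with DESeq2 (q < 0.05, fold change > 1.5) and expressed as fold change versus untreated.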

[2] = system: U-87 MG; experiment: Induction of apoptosis in human U87 cells assessed as change in MAPK8 gene expression at cytotoxic IC50 measured after 48 hrs […] relative to control; format: functional, U-87MG ATCC
Procedure, shortened: (§2)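 U87 cells grown in MEM with 10% FBS at 37°C, 5% CO2. Cells exposed to IC50 of test compound for 48 hrs, alongside untreated and cisplatin controls, each condition in triplicate. RNA isolated and profiled; differential expression called with DESeq2 (q-value < 0.05, fold change > 1.5), fold change versus untreated.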

[3] = system: U-87 MG; experiment: Induction of DNA damage in human U87 cells assessed as change in BAX gene expression at cytotoxic IC50 measured after 48 hrs […] relative to control; format: functional, U-87MG ATCC; procedure, shortened: as §1
[4] = Inhibition of RTK/PI3K/AKT/mTOR signaling in human U87 cells assessed as up regulation of proline-serine-threonine phosphatase interacting protein 2 gene expression at cytotoxic IC50 measured after 48 hrs relative to control; format: cell-based; details: U-87MG ATCC
[5] = Inhibition of RTK/PI3K/AKT/mTOR signaling in human U87 cells assessed as down regulation of SIDT2 gene expression at cytotoxic IC50 measured after 48 hrs relative to control; format: cell-based; details: U-87MG ATCC
Procedure, shortened: (§3)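 Cells were exposed for 48hrs at 37°C in humidified 5% CO₂ to the compound at its previously determined IC₅₀, with Cisplatin at its IC₅₀ and an untreated negative control alongside. Each condition was run in triplicate. RNA was isolated from all samples by the same protocol. Genes were called differentially expressed by DESeq2 at q-value < 0.05 and fold change > 1.5.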

[6] = system: U-87 MG; experiment: Induction of DNA damage in human U87 cells assessed as change in DTL gene expression at cytotoxic IC50 measured after 48 hrs […] relative to control; format: functional, U-87MG ATCC; procedure, shortened: as §1
[7] = Inhibition of RTK/PI3K/AKT/mTOR signaling in human U87 cells assessed as up regulation of KLF7 gene expression at cytotoxic IC50 measured after 48 hrs relative to control; format: cell-based; details: U-87MG ATCC; procedure, shortened: as §3
[8] = Inhibition of RTK/PI3K/AKT/mTOR signaling in human U87 cells assessed as down regulation of CCDC186 gene expression at cytotoxic IC50 measured after 48 hrs relative to control; format: cell-based; details: U-87MG ATCC; procedure, shortened: as §2
[9] = system: U-87 MG; experiment: Induction of apoptosis in human U87 cells assessed as change in FAS gene expression at cytotoxic IC50 measured after 48 hrs […] relative to control; format: functional, U-87MG ATCC; procedure, shortened: as §2
[10] = Inhibition of RTK/PI3K/AKT/mTOR signaling in human U87 cells assessed as down regulation of NXF1 gene expression at cytotoxic IC50 measured after 48 hrs relative to control; format: cell-based; details: U-87MG ATCC; procedure, shortened: as §3
[11] = system: U-87 MG; experiment: Cell cycle arrest in human U87 cells assessed as change in PKMYT1 gene expression at cytotoxic IC50 measured after 48 hrs […] relative to control; format: functional, U-87MG ATCC; procedure, shortened: as §1
[12] = system: U-87 MG; experiment: Induction of apoptosis in human U87 cells assessed as change in TNFRSF10C gene expression at cytotoxic IC50 measured after 48 hrs […] relative to control; format: functional, U-87MG ATCC; procedure, shortened: as §2
[13] = system: U-87 MG; experiment: Cell cycle arrest in human U87 cells assessed as change in MCM3 gene expression at cytotoxic IC50 measured after 48 hrs […] relative to control; format: functional, U-87MG ATCC; procedure, shortened: as §1
[14] = system: LN-229; experiment: Cell cycle arrest in human LN229 cells assessed as decrease in accumulation at G2/M-phase at cytotoxic IC50 measured after 48 hrs by propidium iodide staining based fluorescence cell imaging analysis; format: functional
Procedure, shortened: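 Cell cycle by PI staining. Cells seeded at 1×10^6 and grown overnight at 37°C, 5% CO₂, then exposed for 48hrs at their IC₅₀ concentration, with DMSO and cisplatin controls. Cells were trypsinized, washed in cold PBS and fixed in 70% ethanol at 4°C for 30 min. They were stained with PI in Triton X-100/RNase for 15 min at 37°C and imaged by fluorescence microscopy. Reported as mean ± S.E.M of triplicates.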

[15] = system: U-87 MG; experiment: Cell cycle arrest in human U87 cells assessed as change in ESPL1 gene expression at cytotoxic IC50 measured after 48 hrs […] relative to control; format: functional, U-87MG ATCC; procedure, shortened: as §1
[16] = Inhibition of RTK/PI3K/AKT/mTOR signaling in human U87 cells assessed as up regulation of fibroblast growth factor 19 gene expression at cytotoxic IC50 measured after 48 hrs relative to control; format: cell-based
[17] = Inhibition of RTK/PI3K/AKT/mTOR signaling in human U87 cells assessed as up regulation of CPLX1 gene expression at cytotoxic IC50 measured after 48 hrs relative to control; format: cell-based; details: U-87MG ATCC; procedure, shortened: as §3
[18] = system: U-87 MG; experiment: Induction of apoptosis in human U87 cells assessed as change in FOS gene expression at cytotoxic IC50 measured after 48 hrs […] relative to control; format: functional, U-87MG ATCC; procedure, shortened: as §2
[19] = Inhibition of RTK/PI3K/AKT/mTOR signaling in human U87 cells assessed as up regulation of zinc finger protein 217 gene expression at cytotoxic IC50 measured after 48 hrs relative to control; format: cell-based; details: U-87MG ATCC
[20] = Inhibition of RTK/PI3K/AKT/mTOR signaling in human U87 cells assessed as down regulation of EIF1B gene expression at cytotoxic IC50 measured after 48 hrs relative to control; format: cell-based; details: U-87MG ATCC; procedure, shortened: as §2
[21] = Inhibition of RTK/PI3K/AKT/mTOR signaling in human U87 cells assessed as up regulation of macrophage stimulating 1 receptor gene expression at cytotoxic IC50 measured after 48 hrs relative to control; format: cell-based
[22] = Inhibition of RTK/PI3K/AKT/mTOR signaling in human U87 cells assessed as up regulation of KCMF1 gene expression at cytotoxic IC50 measured after 48 hrs relative to control; format: cell-based; details: U-87MG ATCC; procedure, shortened: as §3
[23] = Inhibition of RTK/PI3K/AKT/mTOR signaling in human U87 cells assessed as up regulation of IER3 gene expression at cytotoxic IC50 measured after 48 hrs relative to control; format: cell-based; details: U-87MG ATCC; procedure, shortened: as §3
[24] = Inhibition of RTK/PI3K/AKT/mTOR signaling in human U87 cells assessed as down regulation of KIF1BP gene expression at cytotoxic IC50 measured after 48 hrs relative to control; format: cell-based; details: U-87MG ATCC; procedure, shortened: as §2
[25] = system: U-87 MG; experiment: Induction of DNA damage in human U87 cells assessed as change in BTG2 gene expression at cytotoxic IC50 measured after 48 hrs […] relative to control; format: functional, U-87MG ATCC; procedure, shortened: as §1
[26] = Inhibition of RTK/PI3K/AKT/mTOR signaling in human U87 cells assessed as up regulation of RPL7L1 gene expression at cytotoxic IC50 measured after 48 hrs relative to control; format: cell-based; details: U-87MG ATCC; procedure, shortened: as §3
[27] = Inhibition of RTK/PI3K/AKT/mTOR signaling in human U87 cells assessed as down regulation of SORT1 gene expression at cytotoxic IC50 measured after 48 hrs relative to control; format: cell-based; details: U-87MG ATCC; procedure, shortened: as §3
[28] = system: LN-229; experiment: Cytotoxicity against human LN229 cells assessed as reduction in cell proliferation measured after 48 hrs by trypan blue dye-based cell counting analysis; details: LN-229, 48 h

With `CC(=O)C(=NNc1ccccc1C#N)C(C)=O` the “fold change (FC)” value [1] was 1.668, the log2FC [2] was -1.076 and the “fold change (FC)” value [3] was 2.512. For the same compound, the log2FC [4] was 0.785, the log2FC [5] was -0.671 and the “fold change (FC)” value [6] was 1.519. The log2FC [7] was 1.91, the log2FC [8] was -0.865 and the log2FC [9] was 3.514. The log2FC [10] was -1.44, the “fold change (FC)” value [11] was 1.852 and the log2FC [12] was 3.078. The “fold change (FC)” value [13] was 1.427, the Activity [14] was “Active” and the “fold change (FC)” value [15] was 2.307. It also gave a log2FC [16] of 0.722, a log2FC [17] of 1.75 and a log2FC [18] of -3.569. For the same compound, the log2FC [19] was 1.37, the log2FC [20] was -0.906 and the log2FC [21] was 0.723. For the same compound, the log2FC [22] was 0.499, the log2FC [23] was 0.384 and the log2FC [24] was -0.96. The “fold change (FC)” value [25] was 2.177, the log2FC [26] was 0.536 and the log2FC [27] was -0.801. The IC50 [28] was 87 µM.
